# Reference: ChEMBL document CHEMBL2021827, “Caspase-1 inhibitors from an extremophilic fungus that target specific leukemia cell lines” (2012)
# Calls of active or inactive are those of the source. No cut-off for these calls is given here.
# Columns and labels:
# RPMI-8226 = experiment: Cytotoxicity against human RPMI8226 cells by MTS assay; format: functional
# THP-1 [1] = experiment: Inhibition of IL-1beta production in human THP1 cells at 5 uM by dilution assay; format: functional, cell-based
# Procedure, shortened: (§1)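 THP-1 cells are kept in RPMI with 10% FBS, 0.05 mM 2-mercaptoethanol, sodium pyruvate and penicillin/streptomycin/amphotericin B. They are differentiated with PMA (1 µg/mL) 24 h beforehand, scraped, and resuspended at 1.0 × 10^6 cells/mL. Cells are co-exposed to compound, LPS (20 ng/mL) and TiO2 nanowires (100 µg/mL) for 24 h at 37 °C in CO2. Supernatant IL-1β is measured by ELISA read at 490 nm.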
# Caspase-1 (Homo sapiens) = molecular target: T1, Caspase-1 (Homo sapiens) (UniProt P29466); experiment: Inhibition of caspase-1 in human THP1 cells after 24 hrs by fluorometric assay; format: cell-based; details: THP-1
# T1 sequence (whole entry): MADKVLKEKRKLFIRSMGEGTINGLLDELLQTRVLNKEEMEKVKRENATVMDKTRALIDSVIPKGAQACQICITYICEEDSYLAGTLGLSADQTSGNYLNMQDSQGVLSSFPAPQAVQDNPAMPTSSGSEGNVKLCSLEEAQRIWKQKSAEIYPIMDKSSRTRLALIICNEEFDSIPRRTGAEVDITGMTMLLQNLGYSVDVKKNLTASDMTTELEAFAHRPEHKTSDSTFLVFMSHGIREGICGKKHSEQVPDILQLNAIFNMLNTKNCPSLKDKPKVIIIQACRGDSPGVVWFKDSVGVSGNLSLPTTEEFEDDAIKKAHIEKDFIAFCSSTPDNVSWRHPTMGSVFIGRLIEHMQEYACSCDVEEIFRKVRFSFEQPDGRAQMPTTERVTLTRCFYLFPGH
# Leukemia cell = experiment: Cytotoxicity against human leukemia cells by MTS assay; format: functional, cell-based
# THP-1 [2] = experiment: Inhibition of IL-1beta production in human THP1 cells at 250 uM by ELISA; format: functional, cell-based; procedure, shortened: as §1
# HL-60(TB) = experiment: Cytotoxicity against human HL-60(TB) cells by MTS assay; format: functional
# CCRF-CEM = experiment: Cytotoxicity against human CCRF-CEM cells by MTS assay; format: functional
# THP-1 [3] = experiment: Inhibition of IL-1beta production in human THP1 cells at 50 uM by dilution assay; format: functional, cell-based; procedure, shortened: as §1
# SR = experiment: Cytotoxicity against human SR cells by MTS assay; format: functional
Compound,IC100 (Caspase-1 (Homo sapiens)) [µM],Activity (Leukemia cell),inhibition (THP-1 [2]),further results
C/C=C/C1=CC2=CC(=O)[C@](C)(OC(=O)c3c(C)cc(O)cc3O)[C@H](O)[C@H]2CO1 [BERKAZAPHILONE B],25,Active,Active,GI50 (RPMI-8226): 2140 nM; inhibition (THP-1 [1]): Active
COc1cc(OC)c2c(c1)C(=O)O[C@H]2c1coc(C)cc1=O [PENISIMPLICISSIN],,Active,Active,GI50 (HL-60(TB)): 1480 nM; GI50 (CCRF-CEM): 200 nM
C/C=C/c1cc(=O)c([C@@H]2OC(=O)c3cc(OC)cc(OC)c32)co1,,,Active,
CCCc1cc(=O)c([C@@H]2OC(=O)c3cc(OC)cc(OC)c32)co1,,,Active,Activity (HL-60(TB)): inactive; inhibition (Caspase-1 (Homo sapiens)): inactive
C/C=C/C1=CC2=CC(=O)[C@](C)(O)[C@H](OC(=O)c3c(C)cc(O)cc3O)[C@H]2CO1 [BERKAZAPHILONE C],25,Active,Active,inhibition (THP-1 [3]): Active; GI50 (SR): 380 nM
